The values that follow come from the RNAGym collection of RNA variant scans (doi:10.1126/science.aae0568).

First the molecules themselves.
B1: tRNA (parent)
chain: GUUCCGUUGGCGUAAUGGUAACGCGUCUCCCUCCUAAGGAGAAGACUGCGGGUUCGAGUCCCGUACGGAACG

This sample holds only a part of the variants without activity.

Variants of B1 are the subject of this data set. The experiment in a line: yeast fitness relative to wild type (ratio to wild type); higher = fitter; tRNA-Arg(CCU), competitive growth, 37 C, YPD. Summed up: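 The tRNA-Arg(CCU) gene variants were made by chemical synthesis with a 3% per-site mutation rate at 69 sites and inserted at the native genomic locus of Saccharomyces cerevisiae. After pooling, the strains were competed in YPD at 37°C for 24 hours in six parallel replicates. Gene amplicons from the start population and each end population were read by 100-nucleotide paired-end sequencing, and Darwinian fitness relative to wild type was taken from genotype frequency changes. Genotypes needed ≥ 100 starting reads, and estimates < 0.5 were set to 0.5.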
For G9C A37G G41A G50A, the yeast fitness is 0.532.
The figure for G9C A14U G48C A69U is not above 0.5; for G9C U28C G44C it is 0.619; for G9C C22G C33A it is 0.598.
The figure for G9C C34G G51A A70G is not above 0.5.
Then G9C A15U C31U U35C G51C G56A C62G, with not above 0.5; and G9C G48A A69C, with 0.627; and G9C U26C C61A G67A, with not above 0.5.
Take G9C C66G: the yeast fitness was determined as 0.547.
The figure for G9C C24G C29G C55U A70G is not above 0.5.
Then G9C U26G, with 0.684; and G9C U26C, with 0.612; and G9C C31A C49G C55G A70C, with not above 0.5.
The figure for G9C A15U C24U U53G C62G is not above 0.5.
Turning to G10A A14C C29A, the yeast fitness was not above 0.5.
Consider G9C A36U A45C G52A, for which the yeast fitness is not above 0.5.
The figure for G9C C46A is 0.893.
The figure for G9C U19A A20G C29U A37U C62U G67A A70C is not above 0.5; for G9C A42G C62G A69G it is not above 0.5.
Then G9C U19C A69U, with 0.656; and G10A A21G C22U, with 0.606; and G9C C11G A20U C31U G38C, with not above 0.5.
As for G10A A21G U28C, the yeast fitness is not above 0.5.
Then G9C G12C A14G A20C G67C, with not above 0.5; and G9C A15U U28G C55G A69U, with 0.599; and G9C C62U, with 0.814.
Then G10A A14G A36G, with not above 0.5.
With G9C U28A, the yeast fitness amounted to 0.708.
With G10A A14U A21C C29U C60A, the yeast fitness amounted to 0.647.
The figure for G9C U13A G25A A40C A57C C61U G67A is not above 0.5; for G10A A36G C60G it is not above 0.5; for G10A A14C C34U A42G it is 0.65.
With G9C G38C G48C, the yeast fitness was found to be 0.582.
Then G9C U16C C30U, with 0.506; and G9C U28C G44C U54C, with not above 0.5; and G9C U16A C24U C30U, with 0.533.
Consider G9C A15C G52C, for which the yeast fitness was not above 0.5.
In the case of G9C C24U U26G G68U, the yeast fitness is not above 0.5.
Then G9C C24U U26G C61G, with 0.504.
For G9C A14C A20U G23C C31U C55U, the yeast fitness is not above 0.5.
The figure for G9A U28C G38A G44A G51C G58C is not above 0.5; for G9C A14C C66U it is not above 0.5.
The figure for G9C C11A A15U C24G C33G G38C A43G C61G is not above 0.5; for G9C C31A it is 0.685; for G9C U13C C31G A65U it is not above 0.5.
Then G9C G17A C27U U54A, with not above 0.5; and G9C G48A, with 0.705.
Consider G9C C24G C30U, for which the yeast fitness is not above 0.5.
As for G9C A14U C27G C29U C46U C60G, the yeast fitness worked out at 0.596.
Then G9A U53A, with 0.701; and G9C U16C C30U U59A C60G, with not above 0.5; and G9U C27U C29A C31A, with not above 0.5.
The figure for G9C U32C A36G G52A is not above 0.5.
As to G9C U53C C60A, the yeast fitness was not above 0.5.
Then G9C G23A A40C G41A C55G, with not above 0.5; and G10A A20C C27G A40G, with not above 0.5.
As for G9C U35A A43U, the yeast fitness is not above 0.5.
With G9C U16G A70U, the yeast fitness is not above 0.5.
The figure for G9C A14G G52C C60A is not above 0.5.
The figure for G9C C30U A69U is not above 0.5.
Then G10A A14U A43C A69C, with not above 0.5; and G9C C34A C46A G56A, with not above 0.5; and G9A U54A, with 0.696.
G9C A14G C66U: the yeast fitness was not above 0.5.
Then G10A C11G C30G A57G G58A U59A, with not above 0.5; and G10A C11A C29A C66U, with not above 0.5.
The figure for G10A A36C A70U is not above 0.5; for G9C A15G A21U G56A A57G G67A it is 0.593.
The figure for G9C A37U G52A is not above 0.5; for G9A U53A A65C A70C it is not above 0.5; for G9C U13G G38C A45G C62G it is not above 0.5.
For G10A A20U A70C, the yeast fitness was found to be 0.579.
On to G9C A14U A42G, for which the yeast fitness was not above 0.5.
Then G9C G63A C66U, with not above 0.5; and G10A A37C A57C, with not above 0.5.
As for G9A U35A A37U C46U A65C, the yeast fitness amounted to 0.633.
Then G9C C27G C46U, with 0.582; and G9C A14G A57U C60A C61G, with not above 0.5.
Then G10A C11A C60A, with not above 0.5.
For G9C G10C C29G, the yeast fitness was not above 0.5.
As to G9C A37U, the yeast fitness worked out at 0.663.
With G9C C11G C24U C31U U59G A70C, the yeast fitness was not above 0.5.
Then G9C C11U C24G C31U C34U C49U A69C, with not above 0.5.
Turning to G9C A20U U28A, the yeast fitness was determined as 0.535.
In the case of G9C G17C C27G U35A C49A, the yeast fitness was not above 0.5.
Then G9C U19C C31A C55U, with 0.641.
Consider G9C A15C U35C U59A, for which the yeast fitness stood at 0.605.
In the case of G9C C22G C62U C66A, the yeast fitness was not above 0.5.
The figure for G9C A14G A45G is not above 0.5.
As to G9C G10C, the yeast fitness was found to be 0.68.
The figure for G9C G10C C29G C46A is 0.59; for G9C G51C G52A it is not above 0.5; for G10A A15C G25A U47C C66U it is 0.558.
For the variant G10A A20U C27U U35C G48C C60A, the yeast fitness is not above 0.5.
As for G9C U13C C55U A57C, the yeast fitness is not above 0.5.
Regarding G9C A15U C60G C61G G68C, the yeast fitness was not above 0.5.
For G10A A20G G23A A37G A40C C66U, the yeast fitness was not above 0.5.
The figure for G9C C27U is 0.621; for G9A U28C G44A G51C G58C it is 0.51.
The figure for G9C A14G is 0.579; for G9A U47C G48C U59A C66A A69C it is not above 0.5.
Then G9C U16C, with 0.731.
As to G9C A21U U54A A70G, the yeast fitness is not above 0.5.
The figure for G10A A42G G50C is not above 0.5.
Take G9C G12A G48C C62A: the yeast fitness was not above 0.5.
Then G10A C11A C22U C34G A43C G48C, with 0.585.
Then G9C G18C G44A, with 0.526.
The figure for G9C A43U C49A is not above 0.5; for G10A A37G C49G it is not above 0.5.
For the variant G9C C49G G50A C60G A65G A70G, the yeast fitness is not above 0.5.
Take G9C G10C A69G A70G: the yeast fitness is not above 0.5.
The figure for G9C G17A C27U is not above 0.5.
The figure for G9C U13C A20G C31G A57G is not above 0.5; for G9C A14G C29U A36C A45G G67U it is not above 0.5; for G9C A15G it is 0.633.
Regarding G10A A21U A42G, the yeast fitness is not above 0.5.
The figure for G9C C30U C31G is 0.632; for G9C C27U A42U C55G it is not above 0.5.
Then G10A A20U A42G C60U U64A C66A G68A A69G, with not above 0.5; and G9C C24A C62G, with not above 0.5; and G9A U35C A42U, with not above 0.5.
The figure for G10A A15G A42C is not above 0.5; for G9U A37U G50C C66U it is not above 0.5; for G9C A20G U35C A36G G58A G67A it is not above 0.5.
For G10A A45G C46G U54G A70C, the yeast fitness was 0.532.
Then G9C C33A A70C, with 0.826; and G10A A21U U53A, with 0.521; and G9C C29A C34U, with not above 0.5.
Then G9C U32C A43C, with not above 0.5.
Then G9C A20C C27U G39A G56A G58C, with not above 0.5.
In the case of G9C U19C A40U A57U, the yeast fitness is not above 0.5.
For the variant G9C C29G C31U C34G A42G, the yeast fitness is 0.535.
For the variant G9A U59A, the yeast fitness was 0.936.
For G9C A15C C29A G58A C61G A70U, the yeast fitness was not above 0.5.
Then G9C G68C, with 0.777; and G9C C27G C29G A36C C61A, with not above 0.5.
Then G9C C30A C46A G48C A70C, with not above 0.5; and G9C A15G A21G C49G C60A, with not above 0.5.
For the variant G9A U28C G44A G68C, the yeast fitness was not above 0.5.
Then G9C U26C U54G, with not above 0.5; and G9C U13A G25A A40C G67C, with not above 0.5.
Then G9C A14G C55G C61U, with not above 0.5; and G9A U35A A43C, with not above 0.5.
The figure for G9C A21U C27U G44A C66U is 0.602; for G9C C27G G52C it is 0.595; for G9C C27U C33G A37G C66U it is not above 0.5.
For the variant G9C C24U C30G G51A C60U G67A, the yeast fitness was 0.543.
The figure for G9C A20G A36U is not above 0.5; for G10A A45U C61U it is 0.536.
The figure for G9U U16G C66A is not above 0.5; for G9C A21C C29U it is not above 0.5.
The figure for G9C G50C is 0.514; for G9C C11A A15U C24G C33G G38C A43G C60U G63A it is not above 0.5; for G9A U47A A69U it is 0.676.
As to G9C C11A A40C, the yeast fitness turned out to be 0.671.
The figure for G9C C11G C24U C31U U59A A70C is 0.563.
Consider G9C U28A G50C U59A, for which the yeast fitness is 0.685.
In the case of G10A A20U U35C G48C, the yeast fitness is 0.723.
The figure for G9C G39C G41A A43U is not above 0.5; for G9C G48C G58A A70U it is 0.552; for G10A A36U G38A A65C it is not above 0.5.
Then G9U G23C A45U G51C, with not above 0.5; and G10A A15U A36U A70C, with not above 0.5.
Turning to G10A A15C C49A C61U C62G, the yeast fitness is not above 0.5.
The figure for G9C A70G is 0.615; for G10A A36U A43G C66A it is not above 0.5.
Turning to G10A C11A A15C C24A C34A C46G G67C, the yeast fitness was not above 0.5.
